Measurements pooled from the literature.
Target: Interleukin-1 receptor-associated kinase 4 (IRAK4, Homo sapiens, UniProt Q9NWZ3)
One construct used (Q9NWZ3 1-460): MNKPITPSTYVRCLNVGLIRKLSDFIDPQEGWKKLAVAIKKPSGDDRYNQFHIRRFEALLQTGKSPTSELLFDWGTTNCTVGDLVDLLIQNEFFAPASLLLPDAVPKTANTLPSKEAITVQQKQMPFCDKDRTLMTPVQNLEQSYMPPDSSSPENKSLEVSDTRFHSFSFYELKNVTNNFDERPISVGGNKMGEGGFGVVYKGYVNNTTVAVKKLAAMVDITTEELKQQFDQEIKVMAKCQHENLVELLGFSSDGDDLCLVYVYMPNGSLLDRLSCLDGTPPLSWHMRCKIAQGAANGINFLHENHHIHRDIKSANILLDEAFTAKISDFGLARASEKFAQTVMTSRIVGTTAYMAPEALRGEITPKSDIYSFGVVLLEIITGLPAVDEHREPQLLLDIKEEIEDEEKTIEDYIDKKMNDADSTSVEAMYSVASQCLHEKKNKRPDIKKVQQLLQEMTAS

`Nc1ncc(-c2nc(N3CCOCC3)nc(N3CCOCC3)n2)c(C(F)F)n1` has a remaining binding of 72% (binding, competition with immobilised ligand; 10 µM).
With `C#Cc1n[nH]c2c(-c3cn([C@@H](C)c4ccccn4)c(=O)[nH]c3=O)cc(F)cc12` the inhibition was 14.7% (enzyme activity, inhibitor; 0.1 µM).
The remaining activity of `CC(C)(C)c1cc(C=C(C#N)C#N)cc(Br)c1O` is reported as 182% (enzyme activity, inhibitor; 0.5 µM).
`Cn1cc(-c2cccc(N3CCc4c(sc5c4CC(C)(C)C5)C3=O)c2CO)cc(Nc2ccncn2)c1=O` has an inhibition of 6% (enzyme activity, inhibitor; 1 µM).
`N#CC1(c2ccccn2)CCN(Cc2cc(C(=O)O)c(=O)n3ccccc23)CC1` has a remaining binding of 83% (cell-free assay, competition with immobilised ligand; 1 µM).
The inhibition of `COc1cc(Nc2ncc(F)c(Nc3ccc4c(n3)NC(=O)C(C)(C)O4)n2)cc(OC)c1OC` is reported as 96% (binding; 10 µM).
The remaining binding of `COc1ncccc1-c1cnn2ccc(N3CCN(C(=O)OC(C)C)CC3)nc12` is reported as 100% (binding, competition with immobilised ligand; 1 µM).
`C#Cc1n[nH]c2c(-c3cn([C@@H](C)c4ccccc4)c(=O)[nH]c3=O)cc(F)cc12` has an inhibition of 11.7% (enzyme activity, inhibitor; 0.1 µM).
The remaining signal of `O=c1[nH]c2ccccc2n1C1CCN(Cc2ccc(-c3[nH]c4cc5ncnc5cc4nc3-c3ccccc3)cc2)CC1` is reported as 201% (cell-free assay; 0.5 µM).
The remaining binding of `Cn1cncc1[C@@](O)(COc1ccc(C#N)cc1-c1ccc(OC(F)(F)F)cc1)c1ccc(C#N)cc1` is reported as 80% (cell-free assay, competition with immobilised ligand; 1 µM).
The remaining binding of `Cc1nn(C)cc1-c1nc2c(N3CCN(Cc4ccc(Cl)cc4)CC3)c(Cl)cnc2[nH]1` is reported as 74% (binding, competition with immobilised ligand; 1 µM).
`Cn1cc(-c2cc(F)cc(N3CCn4c(cc5c4CCCC5)C3=O)c2CO)cc(Nc2ccc(N3CCN(C4COC4)CC3)cn2)c1=O` has an inhibition of 8% (enzyme activity, inhibitor; 0.1 µM).
